Measurements reported in paper PMC5529739 (CPT: Pharmacometrics & Systems Pharmacology, 2017).

Legend:
[1] = Population PK model of selexipag and ACT-333679 in PAH patients; format: in vivo, human; settings: for Vd/F: human, plasma, oral; for AUC over a dosing interval at steady state, higher in PAH patients than in healthy subjects: patient model vs healthy subject model
human IP receptor = settings: human pulmonary arterial smooth muscle cells, cellular shape change; cited from earlier work
platelet aggregation = settings: clinically relevant concentrations, healthy subjects; cited from earlier work
[2] = format: in vivo, human
How it was run: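 Oral b.i.d. dosing titrated in 200 μg steps to each patient's tolerated dose, max 1,600 μg b.i.d. Trough plasma samples at baseline and weeks 4–52, plus one week-16 window sample. Model-predicted steady-state AUC at the individual maintenance dose gave AUCcombined (1/38 parent + 37/38 metabolite); placebo exposure was set to 2.5 ng/mL. Lab values were averaged per subject over weeks 8–52, not imputed, and fitted by log-linear regression on log10 exposure and baseline.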

[3] = cited from earlier work
[4] = range 100–1,800 μg; cited from earlier work
[5] = PAH patients, population estimate
[6] = body weight 96 kg vs reference patient 70 kg
[7] = total bilirubin 5 μmol/L vs reference 10 μmol/L
[8] = total bilirubin 25 μmol/L vs reference 10 μmol/L

With `CC(C)N(CCCCOCC(=O)O)c1cnc(-c2ccccc2)c(-c2ccccc2)n1` [ACT‐333679] the “k43, transfer rate constant peripheral to central compartment ACT-333679” value [1, 5] was 0.18 h⁻¹, the “AUCss, covariate effect on exposure over a steady-state dosing interval” value (from here on “AUCss … over a steady-state dosing interval”) [1, 6] was −10% and the Vd/F [1] was 4.65 L. For the same compound, the “AUCss … over a steady-state dosing interval” value ([1]; male vs female) was −13%, the “AUC over a dosing interval at steady state, higher in PAH patients than in healthy subjects” value [1] was 20% and the “Body weight on Vm/F, covariate effect” value ([1]; power coefficient, Vm=Vm,pop (bw/70)^coefficient) was 0.88. The “AUCss … over a steady-state dosing interval” value [1, 7] was −20%, the “AUCss … over a steady-state dosing interval” value [1, 8] was “+30%” and the “Potency in activating the human IP receptor relative to selexipag” value (human IP receptor) was 37 fold. The “Effect on platelet aggregation” value (platelet aggregation) was “no effect”.

With `CC(C)N(CCCCOCC(=O)NS(C)(=O)=O)c1cnc(-c2ccccc2)c(-c2ccccc2)n1` [selexipag, Selexipag] the “k12, transfer rate constant central to peripheral compartment selexipag” value [1, 5] was 0.09 h⁻¹, the “k21, transfer rate constant peripheral to central compartment selexipag” value [1, 5] was 0.06 h⁻¹ and the “ka, absorption rate constant” value [1, 5] was 0.71 h⁻¹. The “kmet, metabolism rate constant selexipag to ACT-333679” value [1, 5] was 0.67 h⁻¹, the “CL/F, apparent selexipag clearance” value ([1]; PAH patients, population estimate, 70 kg, total bilirubin 10 μmol/L) was 19.10 L/h and the “AUCss … over a steady-state dosing interval” value ([1]; body weight 51 kg vs reference patient 70 kg) was “+30%”. For the same compound, the “AUCss … over a steady-state dosing interval” value [1, 6] was −20%, the Vd/F [1] was 12.9 L and the “AUCss … over a steady-state dosing interval” value ([1]; male vs female) was “No change”. The “AUC over a dosing interval at steady state, higher in PAH patients than in healthy subjects” value [1] was 30%, the “Total bilirubin on CL/F, covariate effect” value ([1]; power coefficient, CL=CLpop (bilirubin/10)^coefficient, bilirubin at baseline) was −0.40 and the “Body weight on CL/F, covariate effect” value ([1]; power coefficient, CL=CLpop (bw/70)^coefficient) was 0.61. The “Body weight on Vp/F, covariate effect” value ([1]; power coefficient, Vp=Vp,pop (bw/70)^coefficient) was 1.2, the “AUCss … over a steady-state dosing interval” value [1, 7] was −20% and the “AUCss … over a steady-state dosing interval” value [1, 8] was “+30%”. For the same compound, the “Probability of a treatment-emergent AE of hemorrhage and gastrointestinal hemorrhage: relationship to exposure” value ([2]; AUCcombined at steady state) was “no statistically significant relationship to exposure”, the “Total bilirubin, model-predicted” value ([2]; at the highest exposure, 12.03 μmol/L with placebo) was 10.58 µmol/L and the “Hemoglobin, model-predicted” value ([2]; at the highest exposure, 138.84 G/L with placebo) was 134.58 G/L. The “Plasma NT pro-BNP, model-predicted” value ([2]; at the highest exposure, 667 with no exposure (placebo)) was 475 ng/mL, the “6-MWD at steady state, model-predicted” value ([2]; at the highest predicted steady-state exposure, reference patient, 369 m on placebo) was 392 m and the “Hazard ratio for a primary endpoint event (death or a complication associated with underlying PAH) vs placebo” value ([3]; 99% confidence interval 0.46–0.78, P < 0.001) was 0.6. The “NT pro-BNP levels in the presence of selexipag” value [3] was “significantly lower”, the “6-MWD difference between placebo and selexipag” value ([3]; week 26, across doses) was 12 m and the “Effect on platelet aggregation” value (platelet aggregation) was “no effect”. For the same compound, the “Dose proportionality of PK” value [4] was “dose‐proportional”.
